Each structure is given as a SMILES string.

Assay [1] has as its system Citrobacter koseri. Kind of assay: In vitro minimal inhibitory concentration (MIC) in brain-heart infusion broth in the presence of hog liver esterase(1:1.5) in Citrobacter diversus 031. The class given is functional. The essentials: (§1)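 Two-fold serial broth dilution in brain-heart infusion broth. POM ester prodrugs were incubated with hog liver esterase (1:1.5) in the broth so the ester is converted in situ to the free acid. The MIC is the lowest concentration that inhibits growth.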

A further assay concerns Haemophilus influenzae. Kind of assay: In vitro minimal inhibitory concentration (MIC) in brain-heart infusion broth in the presence of hog liver esterase(1:1.5) in Haemophilus influenzae 012.
A further assay deals with Morganella morganii. Description: In vitro minimal inhibitory concentration (MIC) in brain-heart infusion broth in the presence of hog liver esterase(1:1.5) in Morganella morganii 001. The class given is functional. Put shortly: as §1
The subject of another assay is Streptococcus pyogenes. Kind of assay: In vitro minimal inhibitory concentration (MIC) in brain-heart infusion broth in the presence of hog liver esterase(1:1.5) in Streptococcus pyogenes 203. The format is functional. Put shortly:
as §1

Assay [2] concerns Staphylococcus aureus. Kind of assay: In vitro minimal inhibitory concentration (MIC) in brain-heart infusion broth in the presence of hog liver esterase(1:1.5) in Staphylococcus aureus 005. The format is functional. Put shortly:
as §1

In assay [3] the test system is Escherichia coli. Kind of assay: In vitro minimal inhibitory concentration (MIC) in brain-heart infusion broth in the presence of hog liver esterase(1:1.5) in Escherichia coli 129. The format is functional. The essentials: as §1
Assay [4] concerns Escherichia coli. Description: In vitro minimal inhibitory concentration (MIC) in brain-heart infusion broth in the presence of hog liver esterase(1:1.5) in Escherichia coli 266. The format is functional. Put shortly:
as §1

Assay [5] concerns Klebsiella pneumoniae. Kind of assay: In vitro minimal inhibitory concentration in brain-heart infusion broth in the presence of hog liver esterase(1:1.5) in Klebsiella pneumoniae 079. The format is functional. The essentials:
as §1

For assay [6], the system named is Klebsiella pneumoniae. Kind of assay: In vitro minimal inhibitory concentration (MIC) in brain-heart infusion broth in the presence of hog liver esterase(1:1.5) in Klebsiella pneumoniae 009. The format is functional. The essentials: as §1
In assay [7] the test system is Staphylococcus aureus. Description: In vitro minimal inhibitory concentration (MIC) in brain-heart infusion broth in the presence of hog liver esterase(1:1.5) in Staphylococcus aureus 400. The class given is functional. The essentials: as §1
The subject of another assay is Pseudomonas aeruginosa. Kind of assay: In vitro minimal inhibitory concentration (MIC) in brain-heart infusion broth in the presence of hog liver esterase(1:1.5) in Pseudomonas aeruginosa 104. The class given is functional. The essentials:
as §1

In assay [8] the test system is Enterobacter cloacae. Description: In vitro minimal inhibitory concentration in brain-heart infusion broth in the presence of hog liver esterase(1:1.5) in […] 009. The format is functional. The essentials:
as §1

The nature of assay [9]: In vitro minimal inhibitory concentration (MIC) in brain-heart infusion broth in the presence of hog liver esterase(1:1.5) in Serr. marc. 095. The class given is functional. To be noted: Serratia marcescens. Put shortly: as §1
Assay [10] concerns Citrobacter koseri. Description: In vitro minimal inhibitory concentration in brain-heart infusion broth in presence of hog liver esterase(1:1.5) in Citrobacter diversus 031. The class given is functional. Put shortly:
as §1

For assay [11], the system named is Enterobacter cloacae. Description: In vitro minimal inhibitory concentration (MIC) in brain-heart infusion broth in the presence of hog liver esterase(1:1.5) in […] 009. The format is functional. The essentials:
as §1

Assay [12] relates to Klebsiella pneumoniae. Kind of assay: In vitro minimal inhibitory concentration in brain-heart infusion broth in presence of hog liver esterase(1:1.5) in Klebsiella pneumoniae 079. The class given is functional. Put shortly: as §1

Regarding `CC1(C)S[C@@H]2[C@H](NC(=O)COc3ccccc3)C(=O)N2[C@H]1C(=O)O` [PENICILLIN V], the MIC was more than 200 µg/mL in the assay with Citrobacter koseri [1]; 6.25 µg/mL with Haemophilus influenzae; more than 200 µg/mL in the assay with Morganella morganii; less than 0.025 µg/mL in the assay with Streptococcus pyogenes; less than 0.025 µg/mL in the assay with Staphylococcus aureus [2]; more than 200 µg/mL with Escherichia coli [3]. The MIC is 100 µg/mL in the assay with Escherichia coli [4]; more than 200 µg/mL with Klebsiella pneumoniae [5]; more than 200 µg/mL with Klebsiella pneumoniae [6]; 50 µg/mL in the assay on Staphylococcus aureus [7]; more than 200 µg/mL in the assay on Pseudomonas aeruginosa; more than 200 µg/mL in the assay with Enterobacter cloacae [8]. Besides, the MIC in assay [9] was more than 200 µg/mL.
Consider `CCN1CCN(C(=O)N[C@@H](C(=O)N[C@@H]2C(=O)N3[C@@H]2C(O)[C@H](C)[C@@H]3C(=O)OCOC(=O)C(C)(C)C)c2ccccc2)C(=O)C1=O` (stereo partly drawn), for which the MIC in the assay with Morganella morganii is less than 0.39 µg/mL; in the assay on Staphylococcus aureus [2], 25 µg/mL; in the assay with Escherichia coli [3], more than 200 µg/mL; with Escherichia coli [4], 6.25 µg/mL; in the assay with Citrobacter koseri [10] it was 12.5 µg/mL; in the assay with Klebsiella pneumoniae [5], 12.5 µg/mL. Besides, the MIC in the assay with Staphylococcus aureus [7] is more than 200 µg/mL; in the assay on Pseudomonas aeruginosa, 200 µg/mL; in the assay on Enterobacter cloacae [11], 12.5 µg/mL; in assay [9], 25 µg/mL.
As for `C[C@H]1C(=O)[C@@H]2[C@H](NC(=O)OCc3ccccc3)C(=O)N2[C@H]1C(=O)OCOC(=O)C(C)(C)C`, the MIC is more than 200 µg/mL in the assay with Citrobacter koseri [1]; more than 200 µg/mL in the assay with Klebsiella pneumoniae [12]; more than 200 µg/mL in the assay with Morganella morganii; 100 µg/mL with Staphylococcus aureus [2]; more than 200 µg/mL in the assay on Escherichia coli [3]; more than 200 µg/mL in the assay with Escherichia coli [4]. Also, the MIC (in the assay with Staphylococcus aureus [7]; with Pseudomonas aeruginosa; with Enterobacter cloacae [11]; in assay [9]) was more than 200 µg/mL in each case.
`C[C@H]1C(O)[C@@H]2[C@H](NC(=O)COc3ccccc3)C(=O)N2[C@H]1C(=O)OCOC(=O)C(C)(C)C` (stereo partly drawn): the MIC is more than 200 µg/mL with Citrobacter koseri [1]; more than 200 µg/mL with Klebsiella pneumoniae [12]; more than 200 µg/mL in the assay with Morganella morganii; 25 µg/mL in the assay with Staphylococcus aureus [2]; more than 200 µg/mL with Escherichia coli [3]; more than 200 µg/mL with Escherichia coli [4]. Besides, the MIC in the assay with Staphylococcus aureus [7] was 50 µg/mL; with Pseudomonas aeruginosa, more than 200 µg/mL; with Enterobacter cloacae [11] it was more than 200 µg/mL; in assay [9], more than 200 µg/mL.
Turning to `C[C@@H](O)[C@H]1C(=O)N2C(C(=O)O)=C(SCCN)C[C@H]12` [THIENAMYCIN], the MIC in the assay with Haemophilus influenzae is 0.78 µg/mL; with Morganella morganii, 6.25 µg/mL; with Streptococcus pyogenes, less than 0.025 µg/mL; with Staphylococcus aureus [2], less than 0.025 µg/mL; in the assay with Escherichia coli [3], 0.39 µg/mL; in the assay with Escherichia coli [4], 0.1 µg/mL. Besides, the MIC in the assay on Klebsiella pneumoniae [6] is 0.2 µg/mL; in the assay on Staphylococcus aureus [7], less than 0.025 µg/mL; with Pseudomonas aeruginosa, 3.12 µg/mL; in the assay with Enterobacter cloacae [11], 0.39 µg/mL.
For `N[C@@H](C(=O)N[C@@H]1C(=O)N2C(C(=O)O)=C(Cl)CS[C@H]12)c1ccccc1` [CEFACLOR ANHYDROUS], the MIC was 3.12 µg/mL in the assay on Haemophilus influenzae; more than 200 µg/mL in the assay on Morganella morganii; 0.05 µg/mL in the assay on Streptococcus pyogenes; 1.56 µg/mL in the assay with Staphylococcus aureus [2]; 50 µg/mL with Escherichia coli [3]; 3.12 µg/mL in the assay with Escherichia coli [4]. Besides, the MIC is 1.56 µg/mL in the assay with Klebsiella pneumoniae [6], 3.12 µg/mL with Staphylococcus aureus [7], more than 200 µg/mL with Pseudomonas aeruginosa and more than 200 µg/mL in the assay on Enterobacter cloacae [11].
With `CC1=C(C(=O)OCOC(=O)C(C)(C)C)N2C(=O)[C@H]([C@@H](C)O)[C@H]2C1O` (stereo partly drawn), the MIC in the assay with Haemophilus influenzae amounted to 6.25 µg/mL; with Morganella morganii, 50 µg/mL; with Streptococcus pyogenes, 0.78 µg/mL; in the assay with Staphylococcus aureus [2], 3.12 µg/mL; with Escherichia coli [3], 6.25 µg/mL; with Escherichia coli [4], 6.25 µg/mL. In addition, the MIC with Klebsiella pneumoniae [6] worked out at 6.25 µg/mL; with Staphylococcus aureus [7], 1.56 µg/mL; with Pseudomonas aeruginosa, 100 µg/mL; in the assay with Enterobacter cloacae [11], 12.5 µg/mL.
For `CC(=O)OC1[C@H](C)C(C(=O)OCOC(=O)C(C)(C)C)N2C(=O)[C@H](NC(=O)COc3ccccc3)[C@@H]12` (stereo partly drawn), the MIC in the assay with Morganella morganii, in the assay with Staphylococcus aureus [2], with Escherichia coli [3], in the assay on Escherichia coli [4], with Citrobacter koseri [10] and in the assay on Klebsiella pneumoniae [5] was more than 200 µg/mL each time. In addition, the MIC (in the assay on Staphylococcus aureus [7]; in the assay on Pseudomonas aeruginosa; with Enterobacter cloacae [11]; in assay [9]) was more than 200 µg/mL in each case.

For the origin of these results see ChEMBL document CHEMBL1124946, “Cephalosporins to carbapenems: 1-oxygenated carbapenems and carbapenams” (1990).
